DNMT1 inh: DNMT1 (human) enzyme inhibition; P26358; DNMT1 molecular beacon, Hinp1I cleavage, fluorescence; inhibition (reported as % activation of signal), % at 10 µM; 360,000 compounds, 0.83% hits; AID 588458; in the data active = inhibition above about 50%
Target sequence (P26358 504-1616 limits assumed): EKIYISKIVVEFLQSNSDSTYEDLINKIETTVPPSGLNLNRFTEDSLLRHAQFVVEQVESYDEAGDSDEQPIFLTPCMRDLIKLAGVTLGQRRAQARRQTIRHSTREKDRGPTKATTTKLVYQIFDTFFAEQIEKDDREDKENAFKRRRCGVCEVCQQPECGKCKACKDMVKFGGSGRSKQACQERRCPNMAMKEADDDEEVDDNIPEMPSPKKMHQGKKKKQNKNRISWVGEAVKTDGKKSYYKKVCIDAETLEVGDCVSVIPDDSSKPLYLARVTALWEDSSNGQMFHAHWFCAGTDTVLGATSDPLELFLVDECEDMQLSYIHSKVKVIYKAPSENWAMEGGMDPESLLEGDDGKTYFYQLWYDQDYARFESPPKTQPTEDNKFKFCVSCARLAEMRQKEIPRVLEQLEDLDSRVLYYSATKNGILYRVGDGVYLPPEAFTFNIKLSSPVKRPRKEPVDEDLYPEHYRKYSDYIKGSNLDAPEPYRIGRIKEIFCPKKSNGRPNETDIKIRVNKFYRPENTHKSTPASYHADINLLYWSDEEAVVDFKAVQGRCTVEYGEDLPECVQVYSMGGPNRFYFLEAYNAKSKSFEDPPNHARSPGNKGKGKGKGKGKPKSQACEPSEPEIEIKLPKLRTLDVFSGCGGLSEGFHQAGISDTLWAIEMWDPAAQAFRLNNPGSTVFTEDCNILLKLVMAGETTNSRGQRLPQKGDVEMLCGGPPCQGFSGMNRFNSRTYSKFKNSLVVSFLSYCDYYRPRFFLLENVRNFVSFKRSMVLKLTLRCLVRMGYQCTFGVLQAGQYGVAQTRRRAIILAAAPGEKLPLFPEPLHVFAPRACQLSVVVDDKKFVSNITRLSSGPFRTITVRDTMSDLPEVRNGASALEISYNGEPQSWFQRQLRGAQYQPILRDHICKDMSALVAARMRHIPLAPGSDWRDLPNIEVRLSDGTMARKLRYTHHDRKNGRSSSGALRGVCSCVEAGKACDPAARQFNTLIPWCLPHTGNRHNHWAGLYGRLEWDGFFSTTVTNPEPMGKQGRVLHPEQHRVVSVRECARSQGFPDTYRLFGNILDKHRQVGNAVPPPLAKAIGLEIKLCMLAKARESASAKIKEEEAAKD
LMPTP inh: blocks human LMPTP phosphatase; inhibition, % at 20 µM; recombinant LMPTP-A, OMFP fluorogenic substrate, fluorescence intensity; 360,000 compounds, 0.22% hits;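 active = compounds that cut the enzyme signal by at least half of the control window in the single-dose screen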;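 note: plate controls were DMSO wells with enzyme plus substrate for no effect and substrate without enzyme for full effect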
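Test system: LMPTP-A, protein tyrosine phosphatase of low molecular weight; Input: 0.625 nM enzyme; Incubation: 50 min dark incubation at room temperature; Signal: endpoint fluorescence intensity from OMFP dephosphorylation; Read-out basis: % inhibition versus control wells.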
STEP inh: inhibitors of human striatal-enriched phosphatase STEP | P54829 | recombinant STEP, OMFP fluorogenic substrate, fluorescence | inhibition, % at 20 µM | 360,000 compounds, 0.25% hits | AID 588621;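 active = inhibition at 20 µM, scaled per plate between control wells, above about 37%, limit read from the data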;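 note: 0% = DMSO with enzyme and substrate and 100% = substrate only without enzyme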
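System: STEP phosphatase, cell-free reaction; Buffer or medium: Bis-Tris pH 6.0 buffer with DTT, detergent; Incubation: 20 min at room temperature, dark; Measured by: fluorescence, 480/540 nm.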
HKDC1 inh: inhibitors of human hexokinase HKDC1 | Q2TB90 | recombinant HKDC1, G6PDH/diaphorase resazurin coupled fluorescence | inhibition, % at 20 µM | 340,000 compounds, 0.16% hits;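 active = inhibition above about 35% when tested at 20 µM, limit read from the data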;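 note: plate controls were DMSO wells with enzyme for no effect and DMSO wells lacking enzyme for full effect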
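Assay system: in-house recombinant HK5 (HKDC1) enzyme. Input: HKDC1 at 5 µg/mL. Medium: Tris pH 8.0 buffer with MgCl2, Tween-20, BSA, BME. Dosing: single 20 µM dose. Schedule: 90 min reaction incubation at room temperature, dark. Signal: resazurin-to-resorufin fluorescence via G6PDH and diaphorase coupling, 525/613 nm. Controls: DMSO-enzyme wells negative, buffer-substituted wells positive.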
Scp1 inh: blocks human Scp-1 phosphatase activity; Q9GZU7; Recombinant Scp1, phosphopeptide, malachite green phosphate absorbance; inhibition, % at 20 µM; 340,000 compounds, 0.88% hits; AID 493091;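 active = inhibition above about 50% at 20 µM, limit read from the data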;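 note: plate controls were DMSO wells with enzyme for no effect and wells lacking enzyme for full effect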
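Material – SCP-1 phosphatase catalytic domain, residues 76-261 · Buffer or medium – Acidic Tris acetate buffer with magnesium and detergent · Also added – Phospho 17-mer peptide substrate · Compound – single 20 µM dose, 1% DMSO · Times – 45 min room-temperature reaction, 5 min colour, 30 min stabiliser · Technique – Phosphate-binding colour reagent, absorbance read at 630 nm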
SUMO1 PPI mod: modulators of human SUMO1-mediated protein-protein interactions; SUMO1 binding to a labelled peptide, TR-FRET, 1 h; inhibition, % at 20 µM; 360,000 compounds, 0.33% hits; P63165; in the data active = inhibition above about 37%
Scp-1 conf: confirmation of human Scp-1 phosphatase inhibitors; shares compounds with Scp1 inh; recombinant SCP-1 catalytic domain, phosphate release, malachite green absorbance; inhibition, % at 20 µM; 2,500 compounds, 61% hits; AID 540281;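 note: plate controls were DMSO with enzyme for no effect and buffer wells lacking enzyme for full effect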
MG interference: interferes with malachite green readout, flagging false Scp-1 hits; shares compounds with Scp1 inh; Colorimetric interference counterscreen, malachite green absorbance 630 nm; apparent inhibition (interference), % at 20 µM; 2,500 tested, under 10 active; AID 540313;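 note: compounds added after enzyme reaction finished so only phosphate colour detection is probed; plate controls were DMSO wells with completed Scp-1 reaction for no effect and substrate wells lacking enzyme for full effect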
Scp-1 Tm shift: binds human Scp-1, shifting its melting temperature. shares compounds with Scp1 inh. Recombinant SCP1, Sypro Orange thermal shift Tm. thermal shift relative to vanadate control, % at 40 µM. 1,500 compounds, 25% hits;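 active = substances whose mean melting-temperature shift, as a percentage of the reference inhibitor's shift, reaches about 5.3%, limit read from the data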;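 note: 0% = Tm of DMSO wells and 100% = Tm with sodium orthovanadate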
Numbers without * were called inactive; x = not tested or not shown. Hits are enriched below; roughly 1.8% of the tested compounds scored in any of these assays.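 Rule for the calls, unless noted: active = inhibition of at least 30% at 20 µM; inactive = the rest.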

SMILES | DNMT1 inh | LMPTP inh | STEP inh | HKDC1 inh | Scp1 inh | SUMO1 PPI mod | Scp-1 conf | MG interference | others
O=C1NC(Cc2ccc(O)cc2)c2nc3ccc(F)cc3c(=O)n2-c2ncccc21 (centres undefined) | 6 | 0 | -1 | x | x | -4 | x | x
CC1CC2C3CCC4=CC(=O)CCC4(C)C3CCC2(C)C1(O)C(=O)CO (centres undefined) | 12 | -1 | -3 | -2 | 59* | -6 | -23 | -19
CNC(=O)c1cc2c(s1)-c1ccccc1CC2 | 0 | 0 | 0 | -4 | -7 | -13 | x | x
Cc1ccc(S(=O)(=O)N2CCN(C(=O)C(Cc3ccccc3)NC(=O)c3ccccc3)CC2)cc1 (centres undefined) | 5 | -1 | -1 | -5 | -8 | 4 | x | x
CCCCCCCN1C(Nc2ccccc2)=NC[C@@H]1Cc1ccccc1 | 58* | 3 | 2 | -7 | 3 | -5 | x | x
CCCCN(C=O)c1c(CC)nc2c(OCc3cccc(Cl)c3)cccn12 | -2 | 3 | 1 | x | x | -3 | x | x
Cc1ccc(S(=O)(=O)N2C[C@@H](C)[C@]3(C2)[C@H](O)[C@H](OC(=O)NCc2ccccc2F)C[C@H]2C(=O)N(c4ccccc4)C(=O)[C@H]23)cc1 | -6 | 2 | -2 | x | x | 10 | x | x
CCc1nc2c(OCc3ccc(F)c(F)c3)cccn2c1N(C)C(=O)C1CC1 | -2 | -1 | 0 | x | x | -1 | x | x
O=C(CSc1nnc(-c2ccncc2)n1-c1ccccc1)N1CCN(c2ccc(Cl)cc2)CC1 | 0 | -2 | -1 | 2 | 98* | 1 | 5 | -11
Cc1ccc(-c2csc(NCCn3c(C(F)(F)F)nc4ccccc43)n2)cc1 | 5 | 1 | 2 | -1 | 59* | 2 | -23 | -19
O=c1cc(CN2CCCCC2)c2ccccc2o1 | -1 | -2 | -3 | x | x | -3 | x | x
CCOc1ccc2nc(S(=O)(=O)NC(=O)C3(C)CCN3C(=O)CCc3cccs3)sc2c1 (centres undefined) | 3 | -1 | -3 | x | x | 12 | x | x
CC1=C(C(=O)N(C(C)C)C(C)C)CC(CC(=O)NCc2ccco2)C(=O)N1CCCN1CCCC1=O (centres undefined) | 4 | -1 | -2 | x | x | 5 | x | x
O=C(OC1CCOC1=O)c1ccc(Cl)c(S(=O)(=O)N2CCOCC2)c1 (centres undefined) | 25 | 5 | 15 | -6 | 53* | 10 | 27 | -19
CC(=O)Oc1ccc(C2=Cc3ccc(OC(C)=O)cc3OC2C)cc1 (centres undefined) | -21 | 1 | 2 | -4 | 1 | 4 | x | x
O=C(NCc1ccco1)c1ccc(-c2ccc(F)c(F)c2)c2ccoc12 | 0 | 4 | -1 | x | x | 1 | x | x
COC(=O)c1ccc(NC(=O)C2CCN(C(=O)Nc3ccccc3)CC2)cc1 | 0 | 0 | 0 | 2 | 8 | 2 | x | x
CC(=O)Nc1ccc(S(=O)(=O)NCCC(=O)OCC(=O)N2CCN(C(=O)c3ccco3)CC2)cc1 | 12 | -2 | 0 | -3 | 77* | 3 | 66* | -17 | Scp-1 Tm shift=5.9*
Nc1ccn(C(C=O)CC(C=O)CO)c(=O)n1 (centres undefined) | -4 | 0 | -1 | x | x | 6 | x | x
Cc1cc(OCC[N+]2(C)CCCCC2)nc2ccccc12 | 6 | 0 | -3 | 8 | 102* | -1 | 90* | -8 | Scp-1 Tm shift=-20
O=C(O)CN1C(=O)/C(=C2\C(=O)N(Cc3ccccc3Cl)c3ccccc32)SC1=S | 9 | 9 | 52* | 51* | 82* | -2 | 62* | -20 | Scp-1 Tm shift=16*
CCS(=O)(=O)C1=NN2C(=N)/C(=C\c3ccc(OCCOc4cccc(OC)c4)c(OC)c3)C(=O)N=C2S1 | 0 | 4 | -1 | 14 | 67* | 7 | 65* | -16 | Scp-1 Tm shift=11*
O=C(NCc1ccccc1)c1cc(C2COCCN2S(=O)(=O)c2cccs2)on1 (centres undefined) | -3 | -2 | -2 | x | x | 1 | x | x
COc1cc(C(=O)NNC(=O)C2CCC2)cc(OC)c1OC | 4 | -2 | -2 | -1 | 12 | 0 | x | x
C=CCN(CC=C)S(=O)(=O)c1ccc(NC(=S)NC(=O)/C=C/c2ccccc2)cc1 | 3 | 4 | 6 | 1 | -5 | 63* | x | x
SMILES | DNMT1 inh | LMPTP inh | STEP inh | HKDC1 inh | Scp1 inh | SUMO1 PPI mod | Scp-1 conf | MG interference | others
CCC(CO)Oc1cc(NC(=O)c2ccc(N)cc2)c2ncn(C(C)C)c2c1 (centres undefined) | -7 | 2 | -2 | 31 | 5 | 102* | x | x
Cc1ccc(C(=O)Nc2ccc(N3CCN(C(=O)c4ccco4)CC3)cc2)c(Cl)c1 | -12 | 2 | 3 | -1 | 68* | -2 | -11 | -10
C=CCn1c(SCC(=O)Nc2ccc3c(c2)OCO3)nnc1-c1ccccc1OC | 6 | 2 | 2 | -6 | 2 | -2 | x | x
CC(C)c1ccc2oc(-c3ccc(NC(=O)c4ncn[nH]4)cc3)nc2c1 | 37 | 3 | 13 | -7 | 91* | 47* | 53* | -7 | Scp-1 Tm shift=-14
C[C@@H]1OC(C2CCCCC2)N(C)[C@H]2C[C@H]3c4[nH]c5ccccc5c4CCN3C[C@@H]12 (some centres undefined) | -2 | 2 | -1 | x | x | -9 | x | x
Cc1ccc(-c2nc3ccccc3nc2-c2ccccc2)cc1 | -1 | 3 | 1 | -1 | 0 | -15 | x | x
Oc1[nH]c2ccccc2c1N=Nc1c(F)c(F)c(Cl)c(F)c1F | -2 | -1 | -1 | -3 | -10 | -5 | x | x
Cc1cc(S(=O)(=O)N2CCC3(CC2)OCCO3)c(C)cc1Cl | 1 | 0 | 2 | -5 | 0 | 3 | x | x
CCCCN1C(=O)C(CC(=O)NC2CCCC2)CC(C(=O)N2CCOCC2)=C1C (centres undefined) | 6 | -1 | 3 | x | x | 1 | x | x
N#Cc1ccsc1NC(=O)COC(=O)CCS(=O)(=O)c1ccccc1 | 17 | 12 | -1 | -2 | 50* | 18 | 69* | -10 | Scp-1 Tm shift=5.7*
CC(=O)c1ccc(S(=O)(=O)N2Cc3ccccc3CC2C(=O)O)cc1 (centres undefined) | 37 | 0 | 8 | -4 | 82* | 17 | 64* | -16 | Scp-1 Tm shift=-1

Compound activity deposited in PubChem BioAssay by Sanford-Burnham Center for Chemical Genomics.
